ChEMBL document CHEMBL4431310, “Characterization and in vitro activity of a branched peptide boronic acid that interacts with HIV-1 RRE RNA” (Bioorg Med Chem, 2016)
The source made the active and inactive calls. The rule behind the calls is not given here. *1 amine or outer side, *2 acyl side, *3 side chain or, on linkers, in order; H or OH if unused. Where a SMILES comes first, the peptide text is derived from it. Side-chain parts run from the residue outwards. [ ]: non-standard residue; d: D form. The star is where a group is joined. X4 = NCCCC[C@H](NC(=O)[C@@H](N)CCCCNC(=O)c1ccc(B(O)O)cc1)C(=O)N[C@@H](Cc1ccc(B(O)O)cc1)C(=O)*; X1 = N[C@@H](Cc1ccc(B(O)O)cc1)C(=O)N[C@@H](Cc1ccc(O)cc1)C(=O)N[C@@H](Cc1ccc(B(O)O)cc1)C(=O)*; X2 = NCCCC[C@H](NC(=O)[C@@H](N)CCCCN)C(=O)N[C@@H](CCCCNC(=O)c1ccc(B(O)O)cc1)C(=O)*; X3 = NCCCC[C@H](N)C(=O)N[C@@H](CCCCNC(=O)c1ccc(B(O)O)cc1)C(=O)*; Phe(4-B(OH)2) = N[C@@H](Cc1ccc(B(O)O)cc1)C(=O)O; Benzoyl(4-B(OH)2) = O=C(c1ccc(B(O)O)cc1)*; εLys = N[C@@H](CCCCN[*:1])C(=O)[*:2]

Assays:
[1] = target: Rev responsive element (RRE) RNA; test: Binding affinity to HIV-1 RRE 2B RNA measured after 4 hrs by dot blot assay; format: nucleic-acid assay, Human immunodeficiency virus 1
In short: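 RNA at 0.4 nM titrated with peptide 0.001–100 µM for 4 h at rt, filtered through nitrocellulose, washed twice, imaged by phosphorimaging. Kd from four-parameter logistic fit of densitometry; triplicate, SD reported.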

[2] = tested on: Human immunodeficiency virus 1; test: Antiviral activity against HIV-1 NL4-3 infected monkey 5BD.1 cells assessed as reduction in p24 production at 10 uM measured over 24 hrs by p24 ELISA; format: functional
[3] = tested on: Human immunodeficiency virus 1; test: Antiviral activity against HIV-1 NL4-3 infected in human U87 cells expressing CD4.CXCR4 assessed as inhibition of p24 production at 100 uM measured after 4 days by p24 ELISA; format: functional, organism-based
[4] = tested on: Human immunodeficiency virus 1; test: Antiviral activity against HIV-1 NL4-3 infected in human U87 cells expressing CD4.CXCR4 assessed as inhibition of p24 production at 10 uM measured after 4 days by p24 ELISA; format: functional, organism-based
[5] = tested on: Rev responsive element (RRE) RNA; test: Binding affinity to HIV-1 RRE 2B RNA assessed as protection against RNase T1-mediated RRE 2B cleavage preincubated for 4 hrs followed by addition of RNase T1 measured up to 20 uM after 1 hr by nuclease protection assay; format: nucleic-acid assay; conditions: Human immunodeficiency virus 1
In short: (§1)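 5'-32P-labeled RRE IIB (10 nM) mixed with unlabeled RRE IIB (200 nM), heated to 95 °C for 3 min and snap-cooled. Incubated with peptide (up to 20 µM) on ice for 4 h in 10 mM Tris pH 7, 100 mM KCl, 10 mM MgCl2. Digested on ice with RNase V1 (0.002 U, 10 min), RNase T1 (1 U, 1 h) or RNase A (20 ng, 1 h). Stopped with inactivation/precipitation buffer, run on 12% urea PAGE, read by autoradiography against an alkaline hydrolysis ladder.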

[6] = tested on: Rev responsive element (RRE) RNA; test: Binding affinity to HIV-1 RRE 2B RNA assessed as protection against RNase A-mediated RRE 2B cleavage at U9 and G34 preincubated for 4 hrs followed by addition of RNase A at 20 uM measured after 1 hr by nuclease protection assay; format: nucleic-acid assay; conditions: Human immunodeficiency virus 1; in short: as §1
[7] = Toxicity against human U87 cells expressing CD4.CXCR4 assessed as cell viability at 10 uM measured after 24 hrs by MTT assay; format: cell-based, U-87MG ATCC; conditions: read-out: Activity
[8] = tested on: Human immunodeficiency virus 1; test: Antiviral activity against HIV-1 NL4-3 infected in human U87 cells expressing CD4.CXCR4 assessed as inhibition of p24 production measured after 4 days by p24 ELISA; format: functional, organism-based
[9] = target: Rev responsive element (RRE) RNA; test: Binding affinity to HIV-1 RRE 2B RNA measured after 4 hrs by EMSA; format: nucleic-acid assay, Human immunodeficiency virus 1
[10] = Binding affinity to HIV-1 TAR RNA; set-up: species or system Human immunodeficiency virus 1
[11] = target: Rev responsive element (RRE) RNA; test: Binding affinity to HIV-1 RRE 2B RNA in presence of 1000-fold excess tRNA; format: nucleic-acid assay, Human immunodeficiency virus 1
[12] = tested on: Rev responsive element (RRE) RNA; test: Binding affinity to HIV-1 RRE 2B RNA assessed as protection against RNase A-mediated RRE 2B cleavage at C33 of loop B preincubated for 4 hrs followed by addition of RNase A at 20 uM measured after 1 hr by nuclease protection assay; format: nucleic-acid assay; conditions: Human immunodeficiency virus 1; in short: as §1
[13] = tested on: Rev responsive element (RRE) RNA; test: Binding affinity to HIV-1 RRE 2B RNA assessed as protection against RNase T1-mediated RRE 2B cleavage at G10 and G11 preincubated for 4 hrs followed by addition of RNase T1 at 20 uM measured after 1 hr by nuclease protection assay; format: nucleic-acid assay; conditions: Human immunodeficiency virus 1; in short: as §1
[14] = tested on: Rev responsive element (RRE) RNA; test: Binding affinity to HIV-1 RRE 2B RNA assessed as protection against RNase V1-mediated RRE 2B cleavage at G17 and C18 preincubated for 4 hrs followed by addition of RNase V1 measured after 10 mins by nuclease protection assay; format: nucleic-acid assay; conditions: Human immunodeficiency virus 1; in short: as §1
[15] = tested on: Rev responsive element (RRE) RNA; test: Selectivity ratio of Kd for HIV-1 RRE 2B RNA to Kd for HIV-1 RRE 2B RNA in presence of 1000-fold excess tRNA; format: nucleic-acid assay; conditions: Human immunodeficiency virus 1
[16] = tested on: Rev responsive element (RRE) RNA; test: Binding affinity to HIV-1 RRE 2B RNA assessed as protection against RNase A-mediated RRE 2B cleavage at C21 and U24 preincubated for 4 hrs followed by addition of RNase A measured up to 20 uM after 1 hr by nuclease protection assay; format: nucleic-acid assay; conditions: Human immunodeficiency virus 1; in short: as §1
[17] = tested on: HeLa; test: Cytotoxicity in human HeLa cells assessed as cell viability at 100 nM to 10 uM measured over 24 hrs by MTT assay; format: cell-based; conditions: 0.1 µM

Kd [1] | Compound | inhibition [2] | inhibition [4] | other results
> 100 µM | N[C@@H](Cc1ccc(B(O)O)cc1)C(=O)N[C@@H](Cc1ccc(O)cc1)C(=O)N[C@@H](Cc1ccc(B(O)O)cc1)C(=O)NCCCC[C@H](NC(=O)[C@H](Cc1ccc(B(O)O)cc1)NC(=O)[C@H](Cc1ccc(O)cc1)NC(=O)[C@@H](N)Cc1ccc(B(O)O)cc1)C(=O)O | – | – | –
– | CCc1c(C)nc2sc(C(N)=O)c(N)c2c1C | Active | – | –
– | Cc1cn([C@H]2C[C@H](N=[N+]=[N-])[C@@H](CO)O2)c(=O)[nH]c1=O | – | Active | inhibition [3]: Active
– | Nc1ccn([C@@H]2CS[C@H](CO)O2)c(=O)n1 | – | Active | inhibition [3]: Active
3.3 µM | NCCCC[C@H](NC(=O)[C@H](CCCCN)NC(=O)[C@H](CCCCNC(=O)c1ccc(B(O)O)cc1)NC(=O)[C@H](CCCCNC(=O)[C@H](Cc1ccc(B(O)O)cc1)NC(=O)[C@H](CCCCN)NC(=O)[C@@H](N)CCCCNC(=O)c1ccc(B(O)O)cc1)NC(=O)[C@H](Cc1ccc(B(O)O)cc1)NC(=O)[C@H](CCCCN)NC(=O)[C@@H](N)CCCCNC(=O)c1ccc(B(O)O)cc1)C(=O)N[C@@H](Cc1ccc(O)cc1)C(=O)O (H-K(Benzoyl(4-B(OH)2))K[Phe(4-B(OH)2)]K(X4)K(Benzoyl(4-B(OH)2))KKY-OH) | Active | inactive | –
86.5 µM | NCCCC[C@H](NC(=O)[C@H](Cc1ccc(O)cc1)NC(=O)[C@@H](N)CCCCNC(=O)c1ccc(B(O)O)cc1)C(=O)NCCCC[C@H](NC(=O)[C@H](CCCCN)NC(=O)[C@H](Cc1ccc(O)cc1)NC(=O)[C@@H](N)CCCCNC(=O)c1ccc(B(O)O)cc1)C(=O)N[C@@H](Cc1cnc[nH]1)C(=O)N[C@@H](CCCCN)C(=O)N[C@@H](CCCCN)C(=O)N[C@@H](Cc1ccc(O)cc1)C(=O)O (H-K(Benzoyl(4-B(OH)2))YKK([Lys-Tyr-εLys-Benzoyl(4-B(OH)2)])HKKY-OH) | Active | inactive | –
27.2 µM | NCCCC[C@H](NC(=O)[C@H](CCCCN)NC(=O)[C@H](CCCCNC(=O)[C@H](Cc1ccccc1)NC(=O)[C@H](CCCCNC(=O)c1ccc(B(O)O)cc1)NC(=O)[C@@H](N)CCCCN)NC(=O)[C@H](Cc1ccccc1)NC(=O)[C@H](CCCCNC(=O)c1ccc(B(O)O)cc1)NC(=O)[C@@H](N)CCCCN)C(=O)N[C@@H](Cc1c[nH]c2ccccc12)C(=O)N[C@@H](Cc1ccc(O)cc1)C(=O)O (H-KK(Benzoyl(4-B(OH)2))FK([Phe-X3])KKWY-OH) | Active | inactive | –
58.4 µM | CC(C)C[C@H](NC(=O)[C@H](CCCCN)NC(=O)[C@H](CCCCNC(=O)[C@H](CCCCN)NC(=O)[C@H](CCCCNC(=O)c1ccc(B(O)O)cc1)NC(=O)[C@@H](N)CCCCN)NC(=O)[C@H](CCCCN)NC(=O)[C@H](CCCCNC(=O)c1ccc(B(O)O)cc1)NC(=O)[C@@H](N)CCCCN)C(=O)N[C@@H](CCCCN)C(=O)N[C@@H](Cc1ccc(O)cc1)C(=O)O (H-KK(Benzoyl(4-B(OH)2))KK([Lys-X3])KLKY-OH) | Active | inactive | –
26.8 µM | C[C@@H](O)[C@H](NC(=O)[C@H](Cc1ccc(B(O)O)cc1)NC(=O)[C@H](CCCCNC(=O)[C@H](CCCCNC(=O)c1ccc(B(O)O)cc1)NC(=O)[C@H](CCCCN)NC(=O)[C@@H](N)CCCCN)NC(=O)[C@H](CCCCNC(=O)c1ccc(B(O)O)cc1)NC(=O)[C@H](CCCCN)NC(=O)[C@@H](N)CCCCN)C(=O)N[C@@H](CO)C(=O)N[C@@H](Cc1ccc(O)cc1)C(=O)O (H-KKK(Benzoyl(4-B(OH)2))K(X2)[Phe(4-B(OH)2)]TSY-OH) | Active | inactive | –
1.4 µM | NCCCC[C@H](NC(=O)[C@H](CCCCN)NC(=O)[C@@H](N)Cc1c[nH]c2ccccc12)C(=O)NCCCC[C@H](NC(=O)[C@H](CCCCN)NC(=O)[C@H](CCCCN)NC(=O)[C@@H](N)Cc1c[nH]c2ccccc12)C(=O)N[C@@H](CCCCNC(=O)c1ccc(B(O)O)cc1)C(=O)N[C@@H](Cc1ccc(O)cc1)C(=O)N[C@@H](Cc1c[nH]c2ccccc12)C(=O)N[C@@H](Cc1ccc(O)cc1)C(=O)O (H-WKKK([Lys-Lys-Trp])K(Benzoyl(4-B(OH)2))YWY-OH) | Active | inactive | –
28.5 µM | C[C@@H](O)[C@H](NC(=O)[C@@H]1CCCN1C(=O)[C@H](CCCCNC(=O)[C@H](CCCCN)NC(=O)[C@H](Cc1ccc(O)cc1)NC(=O)[C@@H](N)Cc1c[nH]c2ccccc12)NC(=O)[C@H](CCCCN)NC(=O)[C@H](Cc1ccc(O)cc1)NC(=O)[C@@H](N)Cc1c[nH]c2ccccc12)C(=O)N[C@@H](Cc1c[nH]c2ccccc12)C(=O)N[C@@H](Cc1ccc(O)cc1)C(=O)O (H-WYKK([Lys-Tyr-Trp])PTWY-OH) | Active | inactive | –
8.7 µM | NCCCC[C@H](NC(=O)[C@H](CC(N)=O)NC(=O)[C@H](CCCCNC(=O)[C@H](Cc1ccc(B(O)O)cc1)NC(=O)[C@H](Cc1ccc(O)cc1)NC(=O)[C@@H](N)Cc1ccc(B(O)O)cc1)NC(=O)[C@H](Cc1ccc(B(O)O)cc1)NC(=O)[C@H](Cc1ccc(O)cc1)NC(=O)[C@@H](N)Cc1ccc(B(O)O)cc1)C(=O)N[C@@H](CO)C(=O)N[C@@H](Cc1ccc(O)cc1)C(=O)O (H-[Phe(4-B(OH)2)]Y[Phe(4-B(OH)2)]K(X1)NKSY-OH) | – | Active | Activity [5]: inactive; Activity [6]: inactive; viability at 24 h, 10 µM [7]: > 80%; inhibition [8]: Dose-dependent effect; IC50 ([8]; Human immunodeficiency virus 1, NL4-3, U-87 MG, 96 h): 5 µM; inhibition at 10 µM ([2]; Human immunodeficiency virus 1, NL4-3, in Primates): 70%; Kd [9]: 4.6 µM; Kd [10]: 5.2 µM; Kd [11]: 26.4 µM; inhibition [3]: Active; Activity [12]: inactive; Activity [13]: inactive; Activity [14]: Dose-dependent effect; Selectivity ratio [15]: 3; Activity [16]: Active; Activity [17]: Non-Toxic
17.7 µM | NCCCC[C@H](NC(=O)[C@H](CC(N)=O)NC(=O)[C@H](CCCCN)NC(=O)[C@H](Cc1ccc(B(O)O)cc1)NC(=O)[C@H](Cc1ccc(O)cc1)NC(=O)[C@@H](N)Cc1ccc(B(O)O)cc1)C(=O)N[C@@H](CO)C(=O)N[C@@H](Cc1ccc(O)cc1)C(=O)O (H-[Phe(4-B(OH)2)]Y[Phe(4-B(OH)2)]KNKSY-OH) | – | – | –
27.2 µM | NCCCC[C@H](NC(=O)[C@H](CC(N)=O)NC(=O)[C@H](Cc1ccc(B(O)O)cc1)NC(=O)[C@H](Cc1ccc(O)cc1)NC(=O)[C@H](Cc1ccc(B(O)O)cc1)NC(=O)[C@H](Cc1ccc(B(O)O)cc1)NC(=O)[C@H](Cc1ccc(O)cc1)NC(=O)[C@@H](N)Cc1ccc(B(O)O)cc1)C(=O)N[C@@H](CO)C(=O)N[C@@H](Cc1ccc(O)cc1)C(=O)O (H-[Phe(4-B(OH)2)]Y[Phe(4-B(OH)2)][Phe(4-B(OH)2)]Y[Phe(4-B(OH)2)]NKSY-OH) | – | – | –
